The source of these data is ChEMBL document CHEMBL1156684, “Non-nucleoside HIV-1 reverse transcriptase inhibitors. Part 11: structural modulations of diaryltriazines with potent anti-HIV activity” (Eur J Med Chem, 2008).

pIC50: −log10 of the molar value.

For data set [1], the system named is Human immunodeficiency virus 1. As to the kind of experiment: Antiviral activity against HIV 3B in human MT4 cells assessed as inhibition of viral replication by MTT assay. Format: functional, organism-based. As to conditions: Human immunodeficiency virus 1, 3B. Put shortly: (§1)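 MT-4 cells at 1 × 10⁵ cells/ml infected with HIV at multiplicity of infection 0.02 (virus stocks titrated in MT-4 cells as CCID₅₀), then plated immediately with serial compound dilutions (DMSO stocks at 50 mM or higher). Viable cells counted by MTT after 4 days at 37 °C. IC₅₀ is the concentration protecting 50% of cells from viral cytopathogenicity.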

Data set [2] can be described thus: Selectivity index, ratio of CC50 for human MT4 cells to IC50 for HIV1 3B. Format: functional. Put shortly:
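Ratio CC₅₀/IC₅₀. CC₅₀ is from MTT viability of MT-4 cells and IC₅₀ from MTT protection of HIV-infected MT-4 cells (MOI 0.02), both after 4 days at 37 °C.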

Data set [3] relates to Human immunodeficiency virus 2. As to the kind of experiment: Antiviral activity against HIV2 ROD in human MT4 cells assessed as inhibition of viral replication by MTT assay. Format: functional, organism-based. As to conditions: Human immunodeficiency virus 2, ROD. The method in brief:
as §1

Data set [4] is described as follows: Cytotoxicity against human MT4 cells after 4 days by MTT assay. Format: cell-based. Put shortly: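 Uninfected MT-4 cells exposed to graded compound concentrations (DMSO stocks at 50 mM or higher) for 4 days at 37 °C. Viability read by MTT. CC₅₀ is the concentration reducing MT-4 cell viability by 50%.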

Consider `CCCNc1nc(Nc2ccc(C#N)cc2)nc(Oc2ccc3cc(Br)ccc3c2Br)n1`, for which the negative-log IC50 (pIC50) in data set [1] was 6.59; in data set [3], 5.18. Besides, in data set [2], the “Ratio CC50/IC50” value is recorded as 524. In data set [4], this compound returned a CC50 at 96 h of 134 µM.
With `CC(C)Nc1nc(Nc2ccc(C#N)cc2)nc(Oc2ccc3cc(Br)ccc3c2Br)n1`, the negative-log IC50 (pIC50) is 6.16 in data set [1] and 5.01 in data set [3]. Further, the “Ratio CC50/IC50” value in data set [2] is >302. In data set [4], the CC50 at 96 h is ≥ 209 µM.
The like results for `CC(C)Nc1nc(Nc2ccc(C#N)cc2)nc(Oc2ccc3ccccc3c2Br)n1` were, in that order, 5.97, < 4.38, 39 and 41.5 µM.
Taken in the same sequence, the figures for `CCNc1nc(Nc2ccc(C#N)cc2)nc(Oc2ccc3cc(Br)ccc3c2Br)n1` were 6.81, < 4.13, 477 and 74.4 µM.
`CNc1nc(Nc2ccc(C#N)cc2)nc(Oc2cccc3ccccc23)n1`: the figures for the pIC50 in data set [1] and in data set [3] were 6.73 and < 4.52, respectively. Also, in data set [2], the “Ratio CC50/IC50” value is 163. This compound returned a cytotoxic concentration (CC50) at 96 h in data set [4] of 30.3 µM.
Taken in the same sequence, the figures for `N#Cc1ccc(Nc2nc(N)nc(Oc3cccc4ccccc34)n2)cc1` were 6.97, < 4.41, 364 and 39.1 µM.
Regarding `CCCNc1nc(Nc2ccc(C#N)cc2)nc(Oc2cccc3ccccc23)n1`, the negative logarithm of the IC50 (pIC50) in data set [1] was 5.57; in data set [3] it was < 4.14. The “Ratio CC50/IC50” value in data set [2] came out at 11. In addition, in data set [4], the CC50 at 96 h stood at 29.5 µM.
Taken in the same sequence, the figures for `N#Cc1ccc(Nc2nc(N)nc(Oc3ccc4ccccc4c3)n2)cc1` were 7.05, ≤ 4.94, 471 and 42.2 µM.
The like results for `CCCNc1nc(Nc2ccc(C#N)cc2)nc(Oc2ccc3ccccc3c2Br)n1` were, in that order, 6.69, ≤ 4.23, >1294 and > 263 µM.
For the compound `CNc1nc(Nc2ccc(C#N)cc2)nc(Oc2ccc3ccccc3c2Cl)n1`, the results for the negative logarithm of the IC50 (pIC50) in data set [1] and in data set [3] were 7.93 and < 3.77, respectively. In data set [2], the “Ratio CC50/IC50” value turned out to be 14412. Also, the 50% cytotoxic concentration (CC50) at 96 h in data set [4] worked out at 171 µM.
`N#Cc1ccc(Nc2nc(N)nc(Oc3ccc4ccccc4c3Cl)n2)cc1`: the negative-log IC50 (pIC50) was 7.54 in data set [1] and ≤ 5.28 in data set [3]. Moreover, in data set [2], the “Ratio CC50/IC50” value was found to be 2872.
Regarding `N#Cc1ccc(Nc2nc(N=[N+]=[N-])nc(Oc3ccc4ccccc4c3Cl)n2)cc1`, the results for the negative-log IC50 (pIC50) in data set [1] and in data set [3] were 7.22 and 5.21, respectively. The “Ratio CC50/IC50” value in data set [2] is listed as 4270. The compound also showed a 50% cytotoxic concentration (CC50) at 96 h in data set [4] of 256 µM.
Taken in the same sequence, the figures for `CCNc1nc(Nc2ccc(C#N)cc2)nc(Oc2ccc3ccccc3c2Cl)n1` were 6.94, 4.80, 1642 and 188 µM.
The like results for `CNc1nc(Nc2ccc(C#N)cc2)nc(Oc2ccc3cc(Br)ccc3c2)n1` were, in that order, 6.55, < 3.71, 685 and 194 µM.
Taken in the same sequence, the figures for `CNc1nc(Nc2ccc(C#N)cc2)nc(Oc2ccc3ccccc3c2Br)n1` were 8.03, ≤ 4.55, 15400 and 143 µM.
On to `CCCNc1nc(Nc2ccc(C#N)cc2)nc(Oc2ccc3ccccc3c2Cl)n1`, for which the figures for the pIC50 in data set [1] and in data set [3] were 6.73 and ≤ 4.36, respectively. Moreover, the “Ratio CC50/IC50” value in data set [2] is listed as >1547. The 50% cytotoxic concentration (CC50) at 96 h in data set [4] was > 290 µM.
Taken in the same sequence, the figures for `N#Cc1ccc(Nc2nc(N)nc(Oc3ccc4cc(Br)ccc4c3Br)n2)cc1` were 7.71, 4.98, 12475 and 244 µM.
The like results for `N#Cc1ccc(Nc2nc(N)nc(Oc3ccc(Cl)c4ccccc34)n2)cc1` were, in that order, 7.21, ≤ 4.90, 3775 and 237 µM.
Taken in the same sequence, the figures for `CCNc1nc(Nc2ccc(C#N)cc2)nc(Oc2ccc(Cl)c3ccccc23)n1` were 6.13, < 3.68, 285 and 208 µM.
Turning to `CCCNc1nc(Nc2ccc(C#N)cc2)nc(Oc2ccc(Cl)c3ccccc23)n1`, the negative logarithm of the IC50 (pIC50) in data set [1] is 5.79; in data set [3] it was 4.34. For the same compound, the “Ratio CC50/IC50” value in data set [2] is 111. The compound further returned a CC50 at 96 h in data set [4] of 182 µM.
The like results for `CNc1nc(Nc2ccc(C#N)cc2)nc(Oc2ccc3ccccc3c2)n1` were, in that order, 6.59, < 3.60, 968 and 250 µM.
Taken in the same sequence, the figures for `CNc1nc(Nc2ccc(C#N)cc2)nc(Oc2ccc(Cl)c3ccccc23)n1` were 7.03, < 3.71, 2111 and 197 µM.
Taken in the same sequence, the figures for `N#Cc1ccc(Nc2nc(N)nc(Oc3ccc4ccccc4c3Br)n2)cc1` were 8.03, 4.69, 14094 and 133 µM.
Consider `N#Cc1ccc(Nc2nc(N)nc(Oc3ccc4cc(Br)ccc4c3)n2)cc1`, for which the pIC50 in data set [1] was 7.09; in data set [3] it was 4.71. Further, in data set [2], the “Ratio CC50/IC50” value is given as 3019. Besides, the 50% cytotoxic concentration (CC50) at 96 h in data set [4] is 243 µM.
The like results for `CNc1nc(Nc2ccc(C#N)cc2)nc(Oc2ccc3cc(Br)ccc3c2Br)n1` were, in that order, 7.74, < 4.04, 5018 and 92.8 µM.
In the case of `O=c1[nH]cnc2c1ncn2[C@H]1CC[C@@H](CO)O1` [DIDANOSINE], the “Ratio CC50/IC50” value in data set [2] is “>=98”. In data set [4], the CC50 at 96 h is ≥ 529 µM.
As to `Cc1ccnc2c1NC(=O)c1cccnc1N2C1CC1` [NEVIRAPINE], the “Ratio CC50/IC50” value in data set [2] is reported as >800. Also, the cytotoxic concentration (CC50) at 96 h in data set [4] is > 200 µM.
